Data set [1] addresses PI3-kinase p110-delta/p85-alpha (Homo sapiens, UniProt O00329). Briefly: Inhibition of human p110delta catalytic subunit/p85alpha using PIP2 as substrate after 30 mins in presence of ATP at 2xKm concentration by TR-FRET assay. It counts as protein-complex assay. Summed up:
(§1)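 Class I PI3K isoforms assayed in vitro for kinase inhibition with ATP at 2Km steady-state concentration; IC50 values averaged over at least 2 determinations.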

Data set [2] concerns the target PI3-kinase p110-alpha/p85-alpha (Homo sapiens, UniProt P42336). Briefly: Inhibition of human full length p110alpha/p85alpha using PIP2 as substrate after 30 mins in presence of ATP at 2xKm concentration by TR-FRET assay. It counts as protein-complex assay. Summed up: as §1
On the technique in general: Time-resolved FRET reads energy transfer from a long-lived donor to a nearby acceptor.

Data set [3] has as its target Phosphatidylinositol 4,5-bisphosphate 3-kinase catalytic subunit gamma isoform (Homo sapiens, UniProt P48736). Put plainly: Inhibition of human full length p110gamma using PIP2 as substrate after 30 mins in presence of ATP at 2xKm concentration by TR-FRET assay.
The nature of data set [4]: Clearance in cynomolgus monkey at 1 mg/kg administered as iv infusion for 30 mins and measured after 24 hrs by ESI-LC/MS/MS analysis. It is filed as ADME, organism-based, Macaca fascicularis. The note with it: in vivo.
The nature of data set [5]: Dissociation constant, acidic pKa of compound. It is filed as physicochemical.
In data set [6] the target is T1, Phosphatidylinositol 4,5-bisphosphate 3-kinase catalytic subunit beta isoform (Homo sapiens, UniProt P42338). Briefly: Inhibition of PI3Kbeta in PTEN-deficient human PC3 cells assessed as reduction in AKT phosphorylation at Ser473 residue after 2 hrs by mesoscale assay. It is filed as cell-based, PC-3. The procedure, abridged: (§2)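 Cellular readout: pAKT1 Ser473 normalized to total AKT1, expressed as units pAKT1 Ser473 per nanogram total AKT1; cells treated under serum-free conditions.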

Data set [7] can be described thus: Protein binding in cynomolgus monkey plasma at 1 mg/kg administered as iv infusion for 30 mins and measured after 24 hrs by ESI-LC/MS/MS analysis. The note with it: read-out: PPB (converted). It is filed as ADME, organism-based, Macaca fascicularis.
The nature of data set [8]: Volume of distribution at steady state in cynomolgus monkey at 1 mg/kg administered as iv infusion for 30 mins and measured after 24 hrs by ESI-LC/MS/MS analysis. It is filed as ADME, organism-based, Macaca fascicularis. Particulars: in vivo, read-out: Vdss.
Data set [9] is described as follows: Protein binding in Beagle dog plasma at 1 mg/kg administered as iv infusion for 30 mins and measured after 24 hrs by ESI-LC/MS/MS analysis. It counts as ADME, organism-based, Canis lupus familiaris. The note with it: read-out: PPB (converted).
In data set [10] the target is T1, Phosphatidylinositol 4,5-bisphosphate 3-kinase catalytic subunit beta isoform. Put plainly: Inhibition of PI3Kbeta in PTEN-deficient human LNCAP cells assessed as reduction in AKT phosphorylation at Ser473 residue after 2 hrs by mesoscale assay. It is filed as cell-based. Summed up:
as §2

Data set [11] in a line: Apparent permeability across basolateral to apical side in human Caco2 cells at 10 uM after 1 to 2 hrs by LC/MS/MS analysis. Particulars: Caco-2. It counts as ADME, cell-based.
Data set [12] in a line: Protein binding in Sprague-Dawley rat plasma at 1 mg/kg administered as iv infusion for 30 mins and measured after 24 hrs by ESI-LC/MS/MS analysis. Particulars: read-out: PPB (converted). It is filed as ADME, organism-based.
The nature of data set [13]: Genotoxicity in Salmonella typhimurium by Ames test. Particulars: salmonella enterica subsp. enterica serovar typhimurium. It is filed as toxicity. On the technique in general: The Ames test detects mutagens through reverse mutation in bacteria.
The next data set addresses Cytochrome P450 3A4 (Homo sapiens, UniProt P08684). Put plainly: Inhibition of human CYP3A4. It counts as ADME.
The nature of data set [14]: Protein binding in rhesus monkey plasma at 1 mg/kg administered as iv infusion for 30 mins and measured after 24 hrs by ESI-LC/MS/MS analysis. It counts as ADME, organism-based, Macaca mulatta. The note with it: read-out: PPB (converted).
Data set [15] addresses T1, Phosphatidylinositol 4,5-bisphosphate 3-kinase catalytic subunit beta isoform. Put plainly: Inhibition of PI3Kbeta in PTEN-deficient human LNCaP C4-2 cells assessed as reduction in AKT phosphorylation at Ser473 residue after 2 hrs by mesoscale assay. It counts as cell-based. The procedure, abridged:
as §2

The nature of data set [16]: Volume of distribution at steady state in rhesus monkey at 1 mg/kg administered as iv infusion for 30 mins and measured after 24 hrs by ESI-LC/MS/MS analysis. Particulars: in vivo, read-out: Vdss. It counts as ADME, organism-based, Macaca mulatta.
Data set [17] has as its target Voltage-gated inwardly rectifying potassium channel KCNH2 (Homo sapiens, UniProt Q12809). Put plainly: Inhibition of human ERG. Summed up:
(§3)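 Binding-assay format used to measure inhibition of major human CYP450 enzymes and hERG.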

Data set [18] in a line: Oral bioavailability in Sprague-Dawley rat at 5 mg/kg dosed via gavage after 24 hrs by ESI-LC/MS/MS analysis. It counts as ADME, organism-based. The note with it: in vivo.
For a further data set, the target named is CYP450 (Homo sapiens, UniProt P04798+P05177+P05181+P08684+P10632+P10635+P11509+P11712+P13584+P20813+P20815+P20853+P24462+P24903+P33260+P33261+P51589+P78329+P98187+Q02928+Q08477+Q16678+Q16696+Q5TCH4+Q6VVX0+Q7Z449+Q8TAV3+Q96SQ9+Q9HB55). Put plainly: Inhibition of human CYP450. It is filed as ADME, protein assay. The procedure, abridged:
as §3

In data set [19] the target is T1, Phosphatidylinositol 4,5-bisphosphate 3-kinase catalytic subunit beta isoform. Put plainly: Inhibition of PI3Kbeta in PTEN-deficient human MDA-MB-415 cells assessed as reduction in AKT phosphorylation at Ser473 residue after 2 hrs by mesoscale assay. It counts as cell-based. The procedure, abridged:
as §2

For data set [20] the target is unchanged. Put plainly: Inhibition of PI3Kbeta in PTEN-deficient human ZR-75-1 cells assessed as reduction in AKT phosphorylation at Ser473 residue after 2 hrs by mesoscale assay. It is filed as cell-based. Summed up:
as §2

Data set [21] is described as follows: Oral bioavailability in cynomolgus monkey at 5 mg/kg dosed via gavage after 24 hrs by ESI-LC/MS/MS analysis. It is filed as ADME, organism-based, Macaca fascicularis. The note with it: in vivo.
Data set [22] can be described thus: Clearance in human hepatocytes at 1 uM measured up to 250 mins by UHPLC-HRMS analysis. It counts as ADME, cell-based, Hepatocyte. Particulars: 250 min, 1 µM.
Data set [23] is described as follows: Apparent permeability across apical to basolateral side in human Caco2 cells at 10 uM after 1 to 2 hrs by LC/MS/MS analysis. It is filed as ADME, cell-based. The note with it: Caco-2.
In a further data set the target is PI3K p110 beta/p85 alpha (Homo sapiens, UniProt P42338). Put plainly: Inhibition of recombinant human full-length N-terminal His6-tagged p110beta/human recombinant full-length untagged p85alpha expressed in baculovirus infected Sf21 insect cells using PIP2 as substrate after 30 mins in presence of ATP at 2xKm concentration by TR-FRET assay. Summed up:
as §1

Usually IC50 stands for the concentration that inhibits the measured activity by half. One may read the clearance as the volume of plasma or blood freed of the substance per unit of time. Broadly, the pKa is the pH at which an ionisable group is half protonated. The term EC50 denotes the midpoint of the concentration-response curve. Broadly, the Papp B→A is the apparent permeability from the basolateral to the apical side of a cell layer. As usually defined, the bioavailability is dose-corrected exposure relative to a reference, in per cent. The term Papp A→B denotes how fast a substance crosses the layer from the apical side.

“And” between values parts separate entries of the source, which are not always exact repeats. Identical values can stand only once.

Cytochrome P450 3A4, sequence (P08684 whole entry, the tested form may be a part): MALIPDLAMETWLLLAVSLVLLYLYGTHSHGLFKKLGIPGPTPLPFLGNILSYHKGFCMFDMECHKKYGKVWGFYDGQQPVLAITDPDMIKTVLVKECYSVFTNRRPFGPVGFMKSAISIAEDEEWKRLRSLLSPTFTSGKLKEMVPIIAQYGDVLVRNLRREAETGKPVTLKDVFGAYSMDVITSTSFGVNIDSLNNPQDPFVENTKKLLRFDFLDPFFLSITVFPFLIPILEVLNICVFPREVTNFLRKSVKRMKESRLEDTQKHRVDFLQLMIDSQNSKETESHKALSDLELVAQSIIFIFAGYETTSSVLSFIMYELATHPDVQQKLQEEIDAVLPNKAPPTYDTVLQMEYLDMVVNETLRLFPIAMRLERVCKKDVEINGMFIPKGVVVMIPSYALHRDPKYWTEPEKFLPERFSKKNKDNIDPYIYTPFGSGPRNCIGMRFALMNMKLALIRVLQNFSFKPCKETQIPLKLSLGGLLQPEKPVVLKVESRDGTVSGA
Phosphatidylinositol 4,5-bisphosphate 3-kinase catalytic subunit gamma isoform, sequence (P48736 whole entry, the tested form may be a part, canonical isoform): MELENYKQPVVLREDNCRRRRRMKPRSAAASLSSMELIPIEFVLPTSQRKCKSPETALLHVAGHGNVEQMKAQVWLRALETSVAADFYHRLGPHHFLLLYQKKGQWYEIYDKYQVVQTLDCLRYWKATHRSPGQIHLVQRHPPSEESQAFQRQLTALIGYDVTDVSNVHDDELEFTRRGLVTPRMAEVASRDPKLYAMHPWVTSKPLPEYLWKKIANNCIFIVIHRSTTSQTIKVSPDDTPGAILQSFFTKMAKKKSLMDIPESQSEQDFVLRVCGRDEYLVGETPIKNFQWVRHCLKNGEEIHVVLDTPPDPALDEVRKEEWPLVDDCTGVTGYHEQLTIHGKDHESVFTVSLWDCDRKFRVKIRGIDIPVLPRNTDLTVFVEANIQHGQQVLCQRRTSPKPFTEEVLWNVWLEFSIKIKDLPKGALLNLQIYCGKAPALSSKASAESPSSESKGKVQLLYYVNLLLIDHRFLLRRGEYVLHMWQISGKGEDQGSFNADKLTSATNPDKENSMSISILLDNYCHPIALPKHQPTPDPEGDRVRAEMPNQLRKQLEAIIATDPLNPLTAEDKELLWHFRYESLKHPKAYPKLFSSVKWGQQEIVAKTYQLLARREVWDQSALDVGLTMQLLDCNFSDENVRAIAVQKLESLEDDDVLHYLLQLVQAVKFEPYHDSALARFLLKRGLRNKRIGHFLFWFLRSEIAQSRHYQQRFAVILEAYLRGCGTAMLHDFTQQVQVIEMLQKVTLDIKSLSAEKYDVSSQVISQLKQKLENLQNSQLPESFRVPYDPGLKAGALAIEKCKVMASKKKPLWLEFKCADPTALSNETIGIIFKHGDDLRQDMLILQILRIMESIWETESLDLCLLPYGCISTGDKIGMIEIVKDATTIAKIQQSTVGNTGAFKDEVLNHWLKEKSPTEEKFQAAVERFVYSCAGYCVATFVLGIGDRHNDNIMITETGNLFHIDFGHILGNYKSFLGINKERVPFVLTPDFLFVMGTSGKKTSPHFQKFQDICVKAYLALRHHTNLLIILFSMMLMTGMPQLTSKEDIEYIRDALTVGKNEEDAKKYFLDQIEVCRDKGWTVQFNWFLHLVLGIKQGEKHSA
PI3-kinase p110-delta/p85-alpha, sequence (P27986 whole entry, canonical isoform): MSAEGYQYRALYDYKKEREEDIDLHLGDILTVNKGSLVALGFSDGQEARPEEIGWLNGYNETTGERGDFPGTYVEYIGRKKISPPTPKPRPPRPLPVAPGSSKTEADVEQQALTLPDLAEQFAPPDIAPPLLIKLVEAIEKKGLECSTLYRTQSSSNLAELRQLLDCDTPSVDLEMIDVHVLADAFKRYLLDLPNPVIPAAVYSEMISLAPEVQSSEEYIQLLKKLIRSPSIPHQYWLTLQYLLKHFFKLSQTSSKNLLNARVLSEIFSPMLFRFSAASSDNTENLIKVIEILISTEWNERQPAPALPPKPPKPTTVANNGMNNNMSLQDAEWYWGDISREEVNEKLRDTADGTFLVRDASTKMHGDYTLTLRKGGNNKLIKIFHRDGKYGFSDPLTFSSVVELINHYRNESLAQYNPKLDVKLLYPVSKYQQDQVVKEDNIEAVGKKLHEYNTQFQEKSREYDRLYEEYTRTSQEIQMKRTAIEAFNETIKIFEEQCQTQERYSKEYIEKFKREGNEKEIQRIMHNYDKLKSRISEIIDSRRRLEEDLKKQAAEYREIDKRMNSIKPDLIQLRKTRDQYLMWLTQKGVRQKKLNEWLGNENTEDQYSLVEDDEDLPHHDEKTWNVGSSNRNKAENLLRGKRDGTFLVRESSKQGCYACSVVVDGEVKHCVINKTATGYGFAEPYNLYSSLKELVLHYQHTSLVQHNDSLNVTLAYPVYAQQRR
PI3-kinase p110-delta/p85-alpha, sequence (O00329 whole entry, canonical isoform): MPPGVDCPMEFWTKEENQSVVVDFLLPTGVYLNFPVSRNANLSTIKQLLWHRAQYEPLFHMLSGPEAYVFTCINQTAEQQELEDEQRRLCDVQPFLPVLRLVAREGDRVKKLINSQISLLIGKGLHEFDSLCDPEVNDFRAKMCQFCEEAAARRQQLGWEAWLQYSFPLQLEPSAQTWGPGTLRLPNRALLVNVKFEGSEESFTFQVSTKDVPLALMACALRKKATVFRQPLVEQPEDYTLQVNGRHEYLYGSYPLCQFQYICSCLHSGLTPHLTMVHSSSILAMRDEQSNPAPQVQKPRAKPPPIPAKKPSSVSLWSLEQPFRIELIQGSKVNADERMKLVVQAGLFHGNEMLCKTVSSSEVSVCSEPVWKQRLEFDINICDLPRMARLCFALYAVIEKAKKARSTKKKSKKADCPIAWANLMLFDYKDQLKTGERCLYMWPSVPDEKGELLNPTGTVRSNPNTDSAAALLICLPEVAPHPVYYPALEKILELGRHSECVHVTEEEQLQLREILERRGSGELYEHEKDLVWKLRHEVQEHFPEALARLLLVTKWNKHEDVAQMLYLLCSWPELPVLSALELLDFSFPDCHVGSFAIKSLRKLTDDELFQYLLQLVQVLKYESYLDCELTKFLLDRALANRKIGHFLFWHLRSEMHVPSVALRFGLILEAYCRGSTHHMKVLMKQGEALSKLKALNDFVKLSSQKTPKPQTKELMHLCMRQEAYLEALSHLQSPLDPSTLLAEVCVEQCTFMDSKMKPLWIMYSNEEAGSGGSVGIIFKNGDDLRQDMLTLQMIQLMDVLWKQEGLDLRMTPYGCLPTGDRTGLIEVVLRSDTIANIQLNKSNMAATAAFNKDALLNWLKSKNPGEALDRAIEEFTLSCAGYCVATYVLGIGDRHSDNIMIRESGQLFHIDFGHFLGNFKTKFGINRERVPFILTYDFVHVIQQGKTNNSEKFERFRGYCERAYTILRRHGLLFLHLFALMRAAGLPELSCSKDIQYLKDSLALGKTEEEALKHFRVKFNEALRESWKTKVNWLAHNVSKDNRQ
PI3-kinase p110-alpha/p85-alpha, sequence (P27986 whole entry): as the sequence (P27986 whole entry, canonical isoform) above
PI3-kinase p110-alpha/p85-alpha, sequence (P42336 whole entry): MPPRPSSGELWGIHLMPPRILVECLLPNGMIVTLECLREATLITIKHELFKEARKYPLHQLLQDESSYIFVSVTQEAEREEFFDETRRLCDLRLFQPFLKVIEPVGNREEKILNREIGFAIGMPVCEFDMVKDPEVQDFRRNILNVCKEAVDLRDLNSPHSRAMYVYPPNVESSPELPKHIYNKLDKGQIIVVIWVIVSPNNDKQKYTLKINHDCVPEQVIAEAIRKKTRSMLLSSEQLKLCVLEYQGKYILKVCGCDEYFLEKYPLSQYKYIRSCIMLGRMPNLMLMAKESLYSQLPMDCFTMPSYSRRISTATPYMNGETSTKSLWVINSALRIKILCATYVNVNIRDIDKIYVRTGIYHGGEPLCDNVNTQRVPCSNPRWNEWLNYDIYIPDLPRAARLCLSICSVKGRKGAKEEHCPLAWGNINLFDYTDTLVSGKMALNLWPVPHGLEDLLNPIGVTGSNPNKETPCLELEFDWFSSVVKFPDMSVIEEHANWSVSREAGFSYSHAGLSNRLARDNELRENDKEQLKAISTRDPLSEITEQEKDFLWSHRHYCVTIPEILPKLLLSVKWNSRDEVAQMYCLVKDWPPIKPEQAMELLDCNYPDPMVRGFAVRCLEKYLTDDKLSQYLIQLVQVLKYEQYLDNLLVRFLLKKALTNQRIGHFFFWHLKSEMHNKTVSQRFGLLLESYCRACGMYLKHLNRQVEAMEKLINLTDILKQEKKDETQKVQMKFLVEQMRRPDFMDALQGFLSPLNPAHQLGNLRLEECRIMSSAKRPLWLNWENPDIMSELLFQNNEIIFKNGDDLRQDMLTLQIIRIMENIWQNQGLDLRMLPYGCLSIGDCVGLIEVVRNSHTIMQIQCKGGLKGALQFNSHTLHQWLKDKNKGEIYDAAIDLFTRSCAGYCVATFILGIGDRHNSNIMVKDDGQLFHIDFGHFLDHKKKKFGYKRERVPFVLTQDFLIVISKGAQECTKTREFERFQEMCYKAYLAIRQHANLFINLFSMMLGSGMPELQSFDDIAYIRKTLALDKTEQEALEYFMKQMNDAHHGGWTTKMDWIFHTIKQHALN

With `Cc1cc(C(C)Nc2ccccc2)c2nc(N3CCOCC3)cc(=O)n2c1` (stereo unspecified), the IC50 in [1] is 500 nM; in [2], 7600 nM; in [3], over 10 µM.

Take `Cc1nc2c(-c3nnc[nH]3)cc(-c3ccnc(N)c3F)cc2n1-c1ccnc2c(F)ccc(F)c12`: the clearance in data set [4] is 2.17 mL/min/kg. Further, the pKa in data set [5] came to 4.8. Moreover, the EC50 in data set [6] came to 9 nM; in [10], 53 nM; in data set [15], 15 nM; in [19] it was 12 nM; in data set [20] it was 6 nM. Besides, the fraction unbound at 24 h in [7] is 0.06; in data set [9], 0.08; in [12] it was 0.19; in [14], 0.07. The Vd in [8] came out at 0.5 L/kg; in data set [16], 0.6 L/kg. In addition, the apparent permeability from basolateral to apical (Papp B→A) at 10 µM in [11] was 31 ×10⁻⁶ cm/s. Further, the Activity entry in data set [13] is “Non-Toxic”. For the same compound, the IC50 (against Cytochrome P450 3A4; in data set [17]; on CYP450) was over 25 µM throughout. Besides, the bioavailability in data set [18] is 60%; in [21], 64%.

For `Cc1nc2c(-c3nnc[nH]3)cc(-c3ccnc(C(F)F)c3)cc2n1-c1ccnc2c(F)ccc(F)c12`, the half-inhibitory concentration (IC50) in data set [1] amounted to 402 nM; in [2] it was 680 nM; in data set [3], 9.42 µM.

As for `Cc1nc2c(-c3nnc[nH]3)cc(-c3c(F)cnc(N)c3F)cc2n1-c1ccnc2c(F)ccc(F)c12`, the IC50 in data set [1] is 1660 nM; in data set [2] it was 2520 nM; in data set [3] it was over 10 µM.

In data set [5], `Cc1nc2c(-c3nnc[nH]3)cc(-c3ccncc3)cc2n1-c1ccnc2c(F)ccc(F)c12` had a pKa of 5.3. Also, the CLH in data set [22] is 0.24 L/h/kg and 0.61 L/h/kg. The IC50 against Cytochrome P450 3A4 was 1 µM; in data set [3], over 10 µM.

For `Clc1cccc2c(-n3cnc4c(-c5ncn[nH]5)cc(-c5ccncc5)cc43)ccnc12`, the IC50 in data set [1] turned out to be 100 nM; in data set [2], 350 nM; in data set [3] it was 5.3 µM.

For the compound `CNc1nccc(-c2cc(-c3nnc[nH]3)c3nc(C)n(-c4ccnc5c(F)ccc(F)c45)c3c2)c1F`, the results for the 50% inhibitory concentration (IC50) in data set [1], in data set [2] and in data set [3] were over 10000 nM, over 10000 nM and over 10 µM, respectively.

Compound `Cc1cc(-c2cc(-c3nnc[nH]3)c3nc(C)n(-c4ccnc5c(F)ccc(F)c45)c3c2)ccn1` came in with a pKa in [5] of 5.9. Also, the IC50 at Cytochrome P450 3A4 was 19 µM; in [1] it was 300 nM and 122 nM and 1110 nM; in [3], over 10 µM.

For the compound `Cc1nccc(-c2cc(-c3nnc[nH]3)c3nc(C)n(-c4ccnc5c(F)ccc(F)c45)c3c2)n1`, the half-maximal inhibitory concentration (IC50) is 35 nM in [1], 55 nM in [2] and 2.72 µM in data set [3].

`Cc1nc2c(-c3nnc[nH]3)cc(-c3ccnc(N)c3)cc2n1-c1ccnc2c(F)ccc(F)c12` displayed a pKa in data set [5] of 6.1. In data set [11], the Papp B→A at 10 µM is 18 ×10⁻⁶ cm/s. For the same compound, the values for the IC50 (against Cytochrome P450 3A4; in data set [3]) were over 25 µM and over 10 µM, respectively. Further, the apical-to-basolateral permeability (Papp A→B) at 10 µM in data set [23] was 1.7 ×10⁻⁶ cm/s.

Regarding `Cc1cc(-c2cc(-c3nnc[nH]3)c3nc(C)n(-c4ccnc5c(F)ccc(F)c45)c3c2)ncn1`, the IC50 in data set [1] was 1140 nM; in data set [2], 1270 nM; in data set [3], over 10 µM.

Consider `Cc1nc2c(-c3nnc[nH]3)cc(-c3ccnc(N)c3Cl)cc2n1-c1ccnc2c(F)ccc(F)c12`, for which the IC50 in data set [1] was 297 nM; in data set [2], 890 nM; in data set [3] it was over 10 µM.

With `Cc1c(-c2cc(-c3nnc[nH]3)c3nc(C)n(-c4ccnc5c(F)ccc(F)c45)c3c2)ccnc1N`, the IC50 was over 10000 nM in data set [1], 2860 nM at PI3K p110 beta/p85 alpha, over 10000 nM in data set [2] and over 10 µM in [3].

For the compound `Cc1nc2c(-c3nnc[nH]3)cc(-c3ccnc(Cl)c3)cc2n1-c1ccnc2c(F)ccc(F)c12`, the IC50 in data set [1] is 52 nM; in data set [2] it was 75 nM; in data set [3], 6.27 µM.

For `Clc1cccc2c(-n3cnc4c(-c5nnc[nH]5)cc(N5CCOCC5)cc43)ccnc12`, the IC50 in data set [1] came to 12 nM; in [2] it was 60 nM; in data set [3] it was 0.35 µM.

For the compound `Cc1cc(-c2cc(-c3nnc[nH]3)c3nc(C)n(-c4ccnc5c(F)ccc(F)c45)c3c2)cc(N)n1`, the values for the IC50 in data set [1], in [2] and in [3] were 2590 nM, 6840 nM and over 10 µM, respectively.

For `Cc1nc2c(-c3nnc[nH]3)cc(-c3cc(N)ncc3F)cc2n1-c1ccnc2c(F)ccc(F)c12`, the results for the IC50 in [1], in data set [2] and in data set [3] were 302 nM, 1500 nM and over 10 µM, respectively.

`C[C@@H](Nc1cc(F)cc(F)c1)c1cc(C(=O)N(C)C)cc2c(=O)cc(N3CCOCC3)oc12` [AZD-8186]: the results for the half-maximal inhibitory concentration (IC50) in [1], in data set [2] and in data set [3] were 36 nM, 450 nM and 6 µM, respectively.

The values are drawn from ChEMBL document CHEMBL4616704, “Discovery of an Atropisomeric PI3Kβ Selective Inhibitor through Optimization of the Hinge Binding Motif” (ACS Med Chem Lett, 2020).
